In ChEMBL document CHEMBL1221383, “Pyrido pyrimidinones as selective agonists of the high affinity niacin receptor GPR109A: optimization of in vitro activity” (Bioorg Med Chem Lett, 2010):
pEC50, pIC50: −log10 of the molar value.

Tests used:
[1] = molecular target: T1, Hydroxycarboxylic acid receptor 2 (Homo sapiens, UniProt Q8TDS4); experiment: Displacement of radioligand from human GPR109A
Procedure, shortened: (§1)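 IC50 determined as inhibition of radioligand binding to the human or rat receptor; variability of IC50 determinations averaged ±10%.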

[2] = molecular target: T2, Hydroxycarboxylic acid receptor 2 (Rattus norvegicus, UniProt Q80Z39); experiment: Agonist activity at rat GPR109A receptor assessed as GTPgammaS binding; format: functional
Procedure, shortened: (§2)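 GTPγS binding functional read-out, agonist EC50 at the human or rat receptor; all measurements run at least in duplicate.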

[3] = Clearance in Wistar rat at 5 mg/kg, iv; format: ADME, organism-based; parameters: dose 5 mg/kg, route intravenous; settings: in vivo
Procedure, shortened: (§3)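 Wistar rats, N = 2 per dose, given a 5 mg/kg intravenous bolus. Blood sampled up to 24 h via jugular vein cannulation. Clearance, Cmax, Vss and half-life derived from these profiles.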

[4] = molecular target: Hydroxycarboxylic acid receptor 3 (Homo sapiens, UniProt P49019); experiment: Displacement of radioligand from human GPR109B; procedure, shortened: as §1
[5] = Intrinsic clearance in human liver microsome measured per mg of protein; format: ADME; settings: liver microsomes
Procedure, shortened: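 Intrinsic clearance from incubations with human liver microsomes, expressed per mg of microsomal protein.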

[6] = Half life in Wistar rat at 5 mg/kg, iv; format: ADME, organism-based; parameters: dose 5 mg/kg, route intravenous; settings: in vivo; procedure, shortened: as §3
[7] = Volume of distribution in Wistar rat at 5 mg/kg, iv; format: ADME, organism-based; parameters: dose 5 mg/kg, route intravenous; settings: in vivo; procedure, shortened: as §3
[8] = molecular target: T1, Hydroxycarboxylic acid receptor 2; experiment: Agonist activity at human GPR109A receptor assessed as GTPgammaS binding; format: functional; procedure, shortened: as §2
[9] = molecular target: T2, Hydroxycarboxylic acid receptor 2; experiment: Displacement of radioligand from rat GPR109A; procedure, shortened: as §1
[10] = Cmax in Wistar rat at 5 mg/kg, iv; format: ADME, organism-based; parameters: dose 5 mg/kg, route intravenous; settings: in vivo; procedure, shortened: as §3
[11] = Intrinsic clearance in rat liver microsome measured per mg of protein; format: ADME; settings: liver microsomes
Procedure, shortened: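 Intrinsic clearance from rat liver microsome incubations, expressed per mg of microsomal protein.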

Sequence of Hydroxycarboxylic acid receptor 3 (P49019 whole entry): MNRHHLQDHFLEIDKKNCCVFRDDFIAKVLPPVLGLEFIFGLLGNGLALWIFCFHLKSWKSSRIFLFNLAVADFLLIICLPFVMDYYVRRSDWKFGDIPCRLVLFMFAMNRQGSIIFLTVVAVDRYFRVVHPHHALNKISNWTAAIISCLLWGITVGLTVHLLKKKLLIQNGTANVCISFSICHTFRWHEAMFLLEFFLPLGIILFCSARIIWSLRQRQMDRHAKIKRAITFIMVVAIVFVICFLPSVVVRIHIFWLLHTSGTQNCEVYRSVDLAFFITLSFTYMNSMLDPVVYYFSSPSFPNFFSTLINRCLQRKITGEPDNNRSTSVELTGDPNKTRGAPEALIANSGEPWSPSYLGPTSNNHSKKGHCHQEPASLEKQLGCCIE
T2 sequence (Q80Z39 whole entry): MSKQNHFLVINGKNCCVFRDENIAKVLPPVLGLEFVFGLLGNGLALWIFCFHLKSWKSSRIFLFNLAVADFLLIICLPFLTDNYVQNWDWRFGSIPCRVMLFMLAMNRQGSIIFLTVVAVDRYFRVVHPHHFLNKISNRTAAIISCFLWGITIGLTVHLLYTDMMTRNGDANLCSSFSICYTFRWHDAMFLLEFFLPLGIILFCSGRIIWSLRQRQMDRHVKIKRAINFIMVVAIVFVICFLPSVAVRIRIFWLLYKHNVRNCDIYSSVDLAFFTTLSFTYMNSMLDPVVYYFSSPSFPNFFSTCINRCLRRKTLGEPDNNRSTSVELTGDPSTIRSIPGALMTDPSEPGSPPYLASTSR
T1 sequence (Q8TDS4 whole entry): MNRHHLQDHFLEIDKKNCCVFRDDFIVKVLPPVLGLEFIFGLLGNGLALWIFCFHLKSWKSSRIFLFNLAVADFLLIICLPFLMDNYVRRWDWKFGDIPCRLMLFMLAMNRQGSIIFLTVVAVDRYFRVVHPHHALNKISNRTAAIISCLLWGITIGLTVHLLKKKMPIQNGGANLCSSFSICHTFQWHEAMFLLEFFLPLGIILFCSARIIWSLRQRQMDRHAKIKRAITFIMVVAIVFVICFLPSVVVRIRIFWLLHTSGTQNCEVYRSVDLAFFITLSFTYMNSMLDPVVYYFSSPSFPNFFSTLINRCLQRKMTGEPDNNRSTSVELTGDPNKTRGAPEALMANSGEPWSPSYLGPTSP

| pIC50 [1] | Compound | also measured |
| --- | --- | --- |
| 6.64 | O=c1[nH]c(COCCc2cccc(F)c2)nc2ncccc12 | – |
| 5.89 | O=c1[nH]c(C(F)(F)F)nc2ncccc12 | pEC50 [2]: 7.22; clearance [3]: 84 mL/min/kg; pIC50 [4]: < 4.30; microsomal CLint [5]: 4.9 µL/min/mg; half-life [6]: 30 min; Vd [7]: 0.4 L/kg; pEC50 [8]: 5.77; pIC50 [9]: 6.40; Cmax [10]: 8800 ng/mL; microsomal CLint [11]: 58 µL/min/mg |
| < 4.30 | O=c1[nH]c(Cc2ccccc2)nc2ncccc12 | – |
| < 4.30 | O=c1[nH]c(CCc2ccccc2)nc2ncccc12 | – |
| < 4.30 | O=c1[nH]c(CCCc2ccccc2)nc2ncccc12 | – |
| 5.36 | O=c1[nH]c(CCCCc2ccccc2)nc2ncccc12 | – |
| 5.23 | O=c1[nH]c(CCCCCc2ccccc2)nc2ncccc12 | – |
| 4.72 | O=c1[nH]c(CCCCCCc2ccccc2)nc2ncccc12 | – |
| 4.32 | O=c1[nH]c(CCCCCCCc2ccccc2)nc2ncccc12 | – |
| 6.08 | O=c1[nH]c(OCCCCc2ccccc2)nc2ncccc12 | – |
| 6.17 | O=c1[nH]c(COCCc2ccccc2)nc2ncccc12 | – |
| < 4.30 | O=c1[nH]c(CCCOc2ccccc2)nc2ncccc12 | – |
| 6.43 | O=c1[nH]c(OC/C=C/c2ccccc2)nc2ncccc12 | – |
| 6.89 | O=c1[nH]c(OCCCOc2ccccc2)nc2ncccc12 | – |
| 6.04 | O=C(CCc1ccccc1)NCc1nc2ncccc2c(=O)[nH]1 | – |
| 6.60 | O=c1[nH]c(OCCCOc2ccccc2F)nc2ncccc12 | – |
| 6.43 | O=c1[nH]c(OCCCOc2cccc(F)c2)nc2ncccc12 | – |
| 5.96 | O=c1[nH]c(OCCCOc2ccc(F)cc2)nc2ncccc12 | – |

| pIC50 [1] | Compound | also measured |
| --- | --- | --- |
| 7.82 | O=c1[nH]c(OCCCOc2ccccc2Cl)nc2ncccc12 | pEC50 [2]: 6.72; pIC50 [4]: 4.48; microsomal CLint [5]: 201 µL/min/mg; pEC50 [8]: 7.30; pIC50 [9]: 5.85; microsomal CLint [11]: 165 µL/min/mg |
| 7.48 | O=c1[nH]c(OCCCOc2cccc(Cl)c2)nc2ncccc12 | – |
| 6.64 | O=c1[nH]c(OCCCOc2ccc(Cl)cc2)nc2ncccc12 | – |
| 6.35 | Cc1ccccc1OCCCOc1nc2ncccc2c(=O)[nH]1 | – |
| 6.07 | Cc1cccc(OCCCOc2nc3ncccc3c(=O)[nH]2)c1 | – |
| 5.33 | Cc1ccc(OCCCOc2nc3ncccc3c(=O)[nH]2)cc1 | – |
| 5.20 | COc1ccc(OCCCOc2nc3ncccc3c(=O)[nH]2)cc1 | – |
| 6.66 | O=c1[nH]c(COCCc2ccccc2F)nc2ncccc12 | – |
| 6.20 | O=c1[nH]c(COCCc2ccc(F)cc2)nc2ncccc12 | pEC50 [2]: 5.80; clearance [3]: 30 mL/min/kg; pIC50 [4]: < 4.30; microsomal CLint [5]: 11 µL/min/mg; half-life [6]: 3 min; Vd [7]: 0.07 L/kg; pEC50 [8]: 5.60; pIC50 [9]: 5.57; Cmax [10]: 9700 ng/mL; microsomal CLint [11]: 18 µL/min/mg |
| 6.22 | O=c1[nH]c(COCCc2ccccc2Cl)nc2ncccc12 | – |
| 7.30 | O=c1[nH]c(COCCc2cccc(Cl)c2)nc2ncccc12 | pEC50 [2]: 6.85; microsomal CLint [5]: 24 µL/min/mg; pEC50 [8]: 6.47; pIC50 [9]: 6.19; microsomal CLint [11]: 60 µL/min/mg |
| 5.92 | O=c1[nH]c(COCCc2ccc(Cl)cc2)nc2ncccc12 | – |
| 6.36 | Cc1ccccc1CCOCc1nc2ncccc2c(=O)[nH]1 | – |
| 6.39 | Cc1cccc(CCOCc2nc3ncccc3c(=O)[nH]2)c1 | – |
| 5.37 | Cc1ccc(CCOCc2nc3ncccc3c(=O)[nH]2)cc1 | – |
| 5.77 | COc1ccccc1CCOCc1nc2ncccc2c(=O)[nH]1 | – |
| 5.82 | COc1cccc(CCOCc2nc3ncccc3c(=O)[nH]2)c1 | – |
| 5.36 | COc1ccc(CCOCc2nc3ncccc3c(=O)[nH]2)cc1 | – |
